# Experimental data reported in ChEMBL document CHEMBL1782051, “Synthesis and biological evaluation of novel gamma-carboline analogues of Dimebon as potent 5-HT6 receptor antagonists” (Bioorg Med Chem Lett, 2009).
# Legend:
# Histamine H1 receptor [1] = target: T1, Histamine H1 receptor (Homo sapiens, UniProt P35367); assay: Antagonist activity at human histamine H1 receptor in SK-N-SH cells assessed as inhibition of histamine-induced calcium level increase during phase-1 compound incubated before histamine addition by Fura-2 based fluorometric assay; format: functional, cell-based
# T1 sequence (P35367 whole entry): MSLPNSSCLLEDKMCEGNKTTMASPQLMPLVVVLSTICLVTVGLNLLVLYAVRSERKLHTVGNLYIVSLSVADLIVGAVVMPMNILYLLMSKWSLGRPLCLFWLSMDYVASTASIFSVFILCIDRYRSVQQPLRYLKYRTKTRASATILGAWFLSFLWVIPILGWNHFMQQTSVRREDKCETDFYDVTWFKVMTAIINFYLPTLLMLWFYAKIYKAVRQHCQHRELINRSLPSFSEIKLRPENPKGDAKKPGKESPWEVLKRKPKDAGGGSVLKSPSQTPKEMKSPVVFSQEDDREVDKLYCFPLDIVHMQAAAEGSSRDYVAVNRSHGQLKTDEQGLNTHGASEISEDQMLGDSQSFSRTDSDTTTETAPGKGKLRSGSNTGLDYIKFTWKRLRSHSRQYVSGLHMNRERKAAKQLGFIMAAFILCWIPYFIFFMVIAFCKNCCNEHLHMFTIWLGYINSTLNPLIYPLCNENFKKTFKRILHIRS
# Method in brief: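 H1 receptor Ca-dependent signalling was measured in SK-N-SH cells as blockade of histamine-induced calcium flow in phase-I. IC50 values were reported.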
# Histamine H1 receptor [2] = target: T1, Histamine H1 receptor; assay: Antagonist activity at human histamine H1 receptor in SK-N-SH cells assessed as inhibition of histamine-induced calcium flow during phase-II compound dosed after histamine addition by Fura-2 based fluorometric assay; format: functional
# [3] = target: 5-hydroxytryptamine receptor 6 (Homo sapiens, UniProt P50406); assay: Antagonist activity at human recombinant 5-HT6 receptor expressed in HEK293 cells assessed as inhibition of serotonin-induced intracellular cAMP accumulation by LANCE technique; format: functional, cell-based
# Sequence of 5-hydroxytryptamine receptor 6 (P50406 whole entry): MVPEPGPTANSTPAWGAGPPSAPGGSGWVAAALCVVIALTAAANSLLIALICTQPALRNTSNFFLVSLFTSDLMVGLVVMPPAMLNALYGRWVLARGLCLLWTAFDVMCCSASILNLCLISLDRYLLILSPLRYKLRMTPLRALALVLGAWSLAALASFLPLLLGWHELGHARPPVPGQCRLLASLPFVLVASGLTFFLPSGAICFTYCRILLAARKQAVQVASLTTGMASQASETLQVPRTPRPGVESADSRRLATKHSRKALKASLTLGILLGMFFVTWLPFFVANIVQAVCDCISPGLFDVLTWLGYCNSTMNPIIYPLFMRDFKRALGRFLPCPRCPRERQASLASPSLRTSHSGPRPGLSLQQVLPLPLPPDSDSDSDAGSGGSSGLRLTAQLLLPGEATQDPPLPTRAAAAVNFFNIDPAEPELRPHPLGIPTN
# Method in brief: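 Cells continuously express recombinant human 5-HT6 receptors. Serotonin stimulation raises intracellular cyclic AMP, which was monitored continuously by LANCE technology. Read-out was inhibition of the serotonin-dependent cAMP response.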
# [4] = Inhibition of L-type calcium channel
# Cholinesterase = Cholinesterase (Homo sapiens, UniProt P06276); assay: Inhibition of BuChE
# Sequence of Cholinesterase (P06276 whole entry, the tested form may be a part): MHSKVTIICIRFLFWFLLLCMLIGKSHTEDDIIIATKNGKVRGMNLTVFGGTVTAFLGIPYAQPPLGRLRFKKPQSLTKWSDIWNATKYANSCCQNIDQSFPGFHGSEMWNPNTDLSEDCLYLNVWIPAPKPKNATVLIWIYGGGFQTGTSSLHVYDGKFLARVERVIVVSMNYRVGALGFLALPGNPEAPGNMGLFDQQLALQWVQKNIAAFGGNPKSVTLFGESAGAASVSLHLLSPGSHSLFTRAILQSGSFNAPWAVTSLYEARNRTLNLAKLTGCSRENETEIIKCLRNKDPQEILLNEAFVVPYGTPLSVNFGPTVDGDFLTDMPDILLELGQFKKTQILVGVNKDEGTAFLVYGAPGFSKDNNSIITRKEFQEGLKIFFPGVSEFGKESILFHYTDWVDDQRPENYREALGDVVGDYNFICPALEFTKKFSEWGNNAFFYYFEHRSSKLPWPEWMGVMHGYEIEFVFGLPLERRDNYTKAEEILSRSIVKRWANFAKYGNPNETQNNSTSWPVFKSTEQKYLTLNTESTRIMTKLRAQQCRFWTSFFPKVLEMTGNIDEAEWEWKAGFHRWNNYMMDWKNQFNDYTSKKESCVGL
# [5] = Neuroprotective activity in cerebellum cell culture assessed as protection against beta-amyloid fragment Abeta (25-35)-induced neurotoxicity; format: functional, tissue-based
# [6] = target: Glutamate NMDA receptor (Rattus norvegicus) (UniProt P35439+Q00959+Q00960+Q00961+Q62645+Q8VHN2+Q9R1M7); assay: Inhibition of NMDA receptor in rat brain cortical neurons assessed as blocking of NMDA-induced currents; format: tissue-based
# Acetylcholinesterase = Acetylcholinesterase (Homo sapiens, UniProt P22303); assay: Inhibition of AChE
# Sequence of Acetylcholinesterase (P22303 whole entry): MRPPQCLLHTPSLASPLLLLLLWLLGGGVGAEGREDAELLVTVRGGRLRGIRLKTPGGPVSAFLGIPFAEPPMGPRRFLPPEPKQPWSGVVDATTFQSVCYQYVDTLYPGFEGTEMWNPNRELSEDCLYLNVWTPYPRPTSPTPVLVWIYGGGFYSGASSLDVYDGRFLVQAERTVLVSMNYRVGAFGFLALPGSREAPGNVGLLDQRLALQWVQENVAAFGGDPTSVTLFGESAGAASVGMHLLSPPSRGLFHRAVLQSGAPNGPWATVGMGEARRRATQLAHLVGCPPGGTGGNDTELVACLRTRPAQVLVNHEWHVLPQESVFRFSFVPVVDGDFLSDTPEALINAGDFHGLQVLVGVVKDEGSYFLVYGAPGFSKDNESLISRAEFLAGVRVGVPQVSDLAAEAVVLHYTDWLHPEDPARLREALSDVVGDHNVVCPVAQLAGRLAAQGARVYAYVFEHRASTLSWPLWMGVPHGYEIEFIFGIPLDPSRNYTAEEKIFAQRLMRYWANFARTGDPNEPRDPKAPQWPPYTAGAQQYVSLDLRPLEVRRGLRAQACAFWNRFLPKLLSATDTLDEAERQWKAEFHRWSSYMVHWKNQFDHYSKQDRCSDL
Structure (SMILES),IC50 (Histamine H1 receptor [1]) [nM],IC50 (Histamine H1 receptor [2]) [nM],IC50 ([3]; read-out: IC50) [µM],further results
CN1CCc2c(c3cc(C(F)(F)F)ccc3n2CCc2ccccn2)C1,560,1590,1.59,–
CN1CCc2c(c3ccccc3n2CCc2ccccn2)C1,1820,930,15.8,–
Cc1ccc(CCn2c3c(c4cc(F)ccc42)CN(C)CC3)cn1,110,730,10.7,–
CN1CCc2c(c3cc(F)ccc3n2CCc2ccccn2)C1,940,610,2.98,–
Cc1ccc2c(c1)c1c(n2CCc2ccccn2)CCN(C)C1,500,10000,0.86,–
CN1CCc2c(c3cc(C(=O)O)ccc3n2CCc2ccncc2)C1,> 10000,–,> 10,–
CN1CCc2c(c3ccccc3n2CCc2ccncc2)C1,120,500,8.91,–
Cc1ccc2c(c1)c1c(n2CCc2ccncc2)CCN(C2CCN(C)CC2)C1,7570,–,–,IC50 ([3]; hek293): Not Active
CN1CCc2c(c3cc(C#N)ccc3n2CCc2ccccn2)C1,1290,–,7.47,–
COc1ccc2c(c1)c1c(n2CCc2ccccn2)CCN(C)C1,4670,–,8.36,–
COc1ccc2c(c1)c1c(n2CCc2ccncc2)CCN(C)C1,390,–,4.34,–
CN1CCc2c(c3cc(C(F)(F)F)ccc3n2CCc2cccnc2)C1,> 10000,–,5.8,–
Cc1ccc2c(c1)c1c(n2CCc2cccnc2)CCN(C)C1,500,3160,0.44,–
Cc1ccc2c(c1)c1c(n2CCc2cnccn2)CCN(C)C1,320,7940,2.06,–
CN1CCc2c(c3ccccc3n2CCc2cccnc2)C1,100,410,5.99,–
CN1CCc2c(c3cc(F)ccc3n2CCc2cccnc2)C1,650,930,> 10,–
Cc1ccc2c(c1)c1c(n2CCc2ccc(C)nc2)CCN(C)C1 [LATREPIRDINE],160,1580,0.89,IC50 [4]: 57 µM; IC50 (Cholinesterase): 7.9 µM; EC50 [5]: 25 µM; ED50 [6]: 42 µM; IC50 (Acetylcholinesterase): 45 µM
CN1CCc2c(c3cc(F)ccc3n2CCc2ccncc2)C1,120,470,3.24,–
CN1CCc2c(c3cc(-c4cccnc4)ccc3n2CCc2ccccn2)C1,7160,–,43.2,–
Cc1ccc2c(c1)c1c(n2CCc2ccccn2)CCN(C2CCN(C)CC2)C1,> 10000,–,–,IC50 ([3]; hek293): Not Active
Cc1ccc2c(c1)c1c(n2CCc2ccncc2)CCN(C)C1,160,3980,0.37,–
CN1CCc2c(c3cc(C(F)(F)F)ccc3n2CCc2ccncc2)C1,220,–,6.4,–
Cc1ccc2c(c1)c1c(n2CCc2cccnc2)CCN(C2CCN(C)CC2)C1,2790,–,–,IC50 ([3]; hek293): Not Active
CN1CCc2c(c3cc(Br)ccc3n2CCc2ccccn2)C1,120,–,1.04,–
